CAL PDZ FP-1: blocks peptide binding to the human CAL PDZ domain; purified CAL PDZ, TMR-peptide fluorescence polarization, 1 h; 300,000 tested, 0.92% active; inhibition, % at 24.9 µM;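 active = mean inhibition of at least 30% with at least half of replicates also reaching 30%; inconclusive = no clear call, values can overlap the other calls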
CAL PDZ FP-2: inhibitors of human CAL PDZ peptide binding; 330,000 tested, 0.02% active; purified CAL PDZ, TMR-peptide fluorescence polarization, 1 h; inhibition, % at 20 µM; Q9HD26;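 active = highest replicate inhibition of at least 40%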
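Read-out basis: mP drop reported as inhibition | Assay system: Tagged CAL PDZ protein CerCALP, purified | Benchmarks: Unlabelled peptide for full inhibition, DMSO wells as neutral | Schedule: 1 h incubation at room temperature before polarization reading | Buffer or medium: Sodium phosphate/NaCl buffer pH 7.4 with TCEP, IgG, Thesit | Doses: Single point, 20 µM | Measured by: Fluorescence polarization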
cardiac RTF act: cardiac RTF calcium sensitization; IANBD-labeled TnC RTF fluorescence at EC20 calcium; 0% EC20 calcium, 100% full calcium; P19429+P45379; 340,000 tested, 0.24% active; AID 493008; activation, % at 7.2 µM;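 active = activation above the mean over all tested compounds plus 3 SD, cut at about 30% in these data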;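 note: rise in fluorescence read as greater calcium sensitivity of cardiac thin filaments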
RTF Ca sens inh: cardiac RTF calcium desensitization; P19429+P45379; IANBD-labeled cardiac RTF, Ca2+ fluorescence; inhibition, % at 7.15 µM; 340,000 tested, 0.12% active; AID 493244;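 active = inhibition above the mean inhibition of all tested compounds plus 3 SD, cut at about 17% in these data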;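 note: assay run at fixed EC70 calcium of 1.6 mM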
C-LANA FP: blocks KSHV LANA C-terminal domain binding to DNA | inhibition, % at 9 µM | 340,000 tested, 0.078% active | AID 504423 | MBP-C-LANA/FAM-LBS DNA binding, fluorescence polarization;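 active = highest replicate inhibition at or above 60% at 9 µM, even if other replicates fall short; inactive = all replicates below 60% inhibition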
Keap1-Nrf2 PPI: inhibitors of human Keap1-Nrf2 protein-protein interaction; AID 504523; Keap1 Kelch-Nrf2 peptide fluorescence polarization, 1536-well; inhibition, % at 9.4 µM; 340,000 tested, 0.15% active; Q14145; in the data active = inhibition above about 12%; inconclusive = no clear call, values can overlap the other calls; inactive = below about 7.3%;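 note: human Keap1 Kelch domain with fluorescein labeled Nrf2 9mer peptide probe; higher means more block of Keap1 binding to Nrf2 peptide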
Target sequence (Q14145 whole entry, looked up, the tested form may be a part): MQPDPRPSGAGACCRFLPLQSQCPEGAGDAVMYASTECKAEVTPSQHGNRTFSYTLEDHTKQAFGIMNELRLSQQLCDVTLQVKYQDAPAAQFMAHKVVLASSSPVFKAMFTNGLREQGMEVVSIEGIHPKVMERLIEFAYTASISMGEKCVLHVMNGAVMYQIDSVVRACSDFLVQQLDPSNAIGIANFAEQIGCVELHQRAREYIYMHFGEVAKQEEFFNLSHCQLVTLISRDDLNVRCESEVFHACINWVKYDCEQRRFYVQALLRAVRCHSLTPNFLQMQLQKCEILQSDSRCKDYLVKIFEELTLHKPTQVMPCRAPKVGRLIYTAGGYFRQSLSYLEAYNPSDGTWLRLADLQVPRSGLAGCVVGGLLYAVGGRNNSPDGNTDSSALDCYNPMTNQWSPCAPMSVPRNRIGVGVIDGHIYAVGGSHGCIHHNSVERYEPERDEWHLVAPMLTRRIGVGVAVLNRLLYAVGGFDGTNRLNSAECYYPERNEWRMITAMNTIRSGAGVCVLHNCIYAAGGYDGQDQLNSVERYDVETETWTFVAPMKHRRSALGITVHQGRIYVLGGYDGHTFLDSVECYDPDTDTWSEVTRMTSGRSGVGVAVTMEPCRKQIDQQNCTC
Each line names hits and unclear results; the compound was inactive in the other large screens. Hits are enriched below; roughly 1.3% of the tested compounds scored in any of these assays.

CN(C)CCN(C(=O)c1cccs1)c1nc2cc3c(cc2s1)OCCO3	CAL PDZ FP-1 41
O=C(O)CN1C(=O)/C(=C\c2cc(Br)ccc2OCc2ccccc2Cl)SC1=S	none
O=C(Nc1cc(-c2ccccc2)nn1-c1ccccc1)c1ccccc1F	none
COc1cc(-c2nnc(SCC(=O)O)n2-c2ccccc2)cc(OC)c1OC	CAL PDZ FP-1 68.9 (no result: CAL PDZ FP-2)
N#C/C(=C\c1coc2ccccc2c1=O)C(N)=S	none
O=C(Nc1ccc(N2CCN(C(=O)c3ccco3)CC2)cc1)c1cc(Br)ccc1Cl	CAL PDZ FP-1 49
COc1ccc(-c2nc(SC(C)C(=O)NC3CC3)n[nH]2)cc1 (centres undefined)	none
O=C(Nc1ccc(S(=O)(=O)N2CCCC2)cc1)c1ccc(OCC2CCCO2)cc1 (centres undefined)	CAL PDZ FP-1 53
Nc1nnc(/C=C/c2cccc([N+](=O)[O-])c2)s1	none
COc1cc(-c2noc(CCCC(=O)Nc3cccnc3)n2)cc(OC)c1OC	CAL PDZ FP-1 69
O=C(NNC(=O)c1ccc(NC(=O)c2ccccc2)cc1)c1ccc(F)cc1	CAL PDZ FP-1 47.7
COc1cccc(CNC(=O)CN2C(=O)NC(c3ccccc3)(c3ccccc3)C2=O)c1	none
COc1ccccc1NC(=O)CN1CCC(c2nc3ccc(C)cc3[nH]2)CC1	CAL PDZ FP-1 93
C[C@H](NC(=O)c1nc[nH]c1C(=O)N1CCNCC1)C(=O)OC(C)(C)C	none
Cc1ccc(N2CCN(S(=O)(=O)c3ccc(-n4cnnn4)cc3)CC2)c(C)c1	CAL PDZ FP-1 79
COC(=O)C1=C(C)NC(C)=C(C(=O)OC)C1c1ccco1	CAL PDZ FP-1 91.3
CN(C)CCNc1ccc2nnn3c4ccc(O)cc4c(=O)c1c23	none
CCOC(=O)C(=O)Cc1cccnn1	C-LANA FP 72.0 (no result: CAL PDZ FP-1)
C/C(=N/NC(=O)CNC(=O)Cc1ccccc1)c1ccco1	cardiac RTF act 38.9
CCOc1ccc(CCNS(=O)(=O)c2c(C)nc3scc(C)n3c2=O)cc1OCC	none
N/C(=N\c1nc(CSc2ccccn2)cc(=O)[nH]1)Nc1ccc(Cl)cc1Cl	CAL PDZ FP-1 78.3
COc1ccc(C)cc1NC(=O)NC1CCCCCCC1	none
C/C(=N\NS(C)(=O)=O)c1ccccc1	CAL PDZ FP-1 94
CCSc1nc(-c2ccccc2)cc(=O)[nH]1	none
O=C(NCc1cccc(F)c1)C1CCC(=O)N(C2CCCC2)C1 (centres undefined)	CAL PDZ FP-1 84.1
CC(=O)Nc1ccc(C(=O)NNC(=O)c2cccc(C)c2)cc1	CAL PDZ FP-1 41.1
CCOc1ccc(NC(=O)CN(C)C(=O)c2ccc3nc(CC)c(CC)nc3c2)cc1OCC	CAL PDZ FP-1 39
Cc1ccc(C2C(C#N)=C(N)SC(N)=C2C#N)cc1	cardiac RTF act 41
O=C(NC(=S)Nc1sc2c(c1C(=O)O)CCCC2)c1ccccc1	none
Cc1cc(C)cc(C(=O)N2CCCCC2)c1	none
COc1ccc(C(=O)O)cc1S(=O)(=O)Nc1ccc(N2CCCCC2)cc1	none
CN(C(=O)CSc1nc2sc3c(c2c(=O)n1C)CCC3)C1CCS(=O)(=O)C1 (centres undefined)	none
CNS(=O)(=O)c1cccc(C(=O)NCC(c2ccco2)N(C)C)c1 (centres undefined)	none
Cc1cccc(OCCCC(=O)NNC(=O)c2cccc(N(C)C)c2)c1	none (no result: CAL PDZ FP-1)
Oc1ccccc1-c1nnc(SCCN2CCOCC2)n1Cc1ccccc1	CAL PDZ FP-1 55.7
Cc1noc(C)c1COc1ccc(C(=O)N2CCN(S(=O)(=O)c3ccc(F)cc3)CC2)cc1	none
COc1ccccc1OCCNC(=O)c1c(-c2ccccc2Cl)noc1C	none
C=CC[C@H](CC(=O)NCCO)C(=O)NCCOC(=O)[C@@H](CC=C)CC(=O)OC(C)(C)C	none
CC1CC(C)CN(CC(=O)NNC(=O)COc2ccc(Cl)cc2)C1 (centres undefined)	none (no result: CAL PDZ FP-1)
CCC(=O)N1CCC(NC(=O)Nc2ccc(OC(F)(F)F)cc2)CC1	none (no result: CAL PDZ FP-1)
COc1ccccc1CN1CCNC(=O)C1CC(=O)NCc1c(C)n[nH]c1C (centres undefined)	CAL PDZ FP-1 51 (no result: CAL PDZ FP-2)
O=C1C=CC(=O)c2c(O)c(CO)c(CO)c(O)c21	RTF Ca sens inh 35.8
CCOc1ccccc1N1CCN(C(=O)c2ccc3nc(N)sc3c2)CC1	none
CC1CCc2c(sc3nc(CSc4nnnn4C)[nH]c(=O)c23)C1 (centres undefined)	CAL PDZ FP-1 60
O=C(NNC(=O)c1ccc(NC(=O)c2ccccc2)cc1)Nc1ccccc1	none (no result: CAL PDZ FP-1)
CCN(CC)c1ccc(NS(=O)(=O)c2ccc(OC)cc2)cc1	CAL PDZ FP-1 66
COc1ccc(C2(C)NC(=O)N(CC(=O)c3cc(C)n(C4CC4)c3C)C2=O)cc1OC (centres undefined)	CAL PDZ FP-1 53.6
CC(C)CNC(=O)CSc1n[nH]c(=O)n1CCc1ccccc1	none
Cc1nn(-c2ccccc2)c(C)c1NC(=O)COC(=O)c1ccc(NC(=O)CC#N)cc1	none
CC(C)NC(=O)COc1cccc2ccccc12	none
CC(=O)c1cccc(NC(=O)CCNC(=O)c2cccc(C)c2)c1	CAL PDZ FP-1 70.6
CSCCC(NC(=O)COc1cccc2ccccc12)C(=O)O (centres undefined)	CAL PDZ FP-1 70
O=C(Nc1cccc(C(F)(F)F)c1)c1ccc(Cn2cc(Br)cn2)o1	CAL PDZ FP-1 76
CCOCCCNC(=O)N[C@@H](C)C(=O)OC	CAL PDZ FP-1 62 (no result: CAL PDZ FP-2)
O=C(Nc1cccc(Br)c1)c1cc(=O)c2ccccc2o1	none
Cc1ccc(S(=O)(=O)CCC(=O)Nc2cccc(S(=O)(=O)N3CCCCCC3)c2)cc1	CAL PDZ FP-1 32
CCCCn1c(SCC(=O)c2ccc(O)c(O)c2)nc2ccsc2c1=O	none
O=C(O)c1ccccc1C(=O)c1cccc2c(Br)cccc12	none
CC(C)/C=C1\CC/C(=C\c2ccc(N(C)C)cc2)C1=O	cardiac RTF act 64
Cc1cccc(OCC(=O)N2CCCc3ccccc32)c1	CAL PDZ FP-1 71
O=C1CNC(=S)N1c1nc(-c2ccccc2)cs1	none
